In ChEMBL document CHEMBL3576819, “Design, synthesis, biological evaluation and molecular docking studies of phenylpropanoid derivatives as potent anti-hepatitis B virus agents” (Eur J Med Chem, 2015):

What was measured:
[1] = Cytotoxicity against human HepG2.2.15 cells assessed as cell death after 9 days by MTT assay; assay type: cell-based, HepG2 2.2.15
How it was run: (§1)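 HepG2.2.15 cells (MEM, 10% FBS, 380 µg/ml G418, 37 °C, 5% CO2) seeded at 1×10^5 cells/ml, cultured 24 h, then exposed to various drug concentrations; drug-containing medium renewed every 3 d. OD read at 450 nm after 9 days; percent cell death calculated; CC50 = concentration killing 50% of cells. Means of at least two experiments.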

[2] = system: Hepatitis B virus; assay: Antiviral activity against Hepatitis B virus infected in human HepG2.2.15 cells assessed as inhibition of HBsAg secretion by ELISA; assay type: functional, organism-based; conditions: HepG2 2.2.15
How it was run: (§2)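 HepG2.2.15 cells (MEM, 10% FBS, 380 µg/ml G418) seeded at 1×10^5 cells/ml, held 24 h at 37 °C, then treated with various drug concentrations; medium with drug renewed every 3 d for up to 9 d. Culture medium sampled on days 3, 6 and 9, stored at -20 °C, and assayed for secreted antigen. Lamivudine as positive control; IC50 = 50% inhibition of secretion; means of at least two experiments.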

[3] = Selectivity index, ratio of CC50 for human HepG2.2.15 cells to IC50 for Hepatitis B virus infected in human HepG2.2.15 cells assessed as inhibition of HBsAg secretion; assay type: functional
How it was run: (§3)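 Selectivity index computed as CC50/IC50, with CC50 from cell death of HepG2.2.15 cells after 9 days of treatment (OD 450 nm) and IC50 from 50% inhibition of HBeAg or HBsAg secretion in the same cells; medium with drug renewed every 3 d.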

[4] = system: Hepatitis B virus; assay: Antiviral activity against Hepatitis B virus infected in human HepG2.2.15 cells assessed as inhibition of HBeAg secretion by ELISA; assay type: functional, organism-based; conditions: HepG2 2.2.15; how it was run: as §2
[5] = Selectivity index, ratio of CC50 for human HepG2.2.15 cells to IC50 for Hepatitis B virus infected in human HepG2.2.15 cells assessed as inhibition of HBeAg secretion; assay type: functional; how it was run: as §3
[6] = system: Hepatitis B virus; assay: Antiviral activity against Hepatitis B virus infected in human HepG2.2.15 cells assessed as inhibition of HBsAg secretion at 300 uM after 3 days by ELISA; assay type: functional; conditions: HepG2 2.2.15, 72 h; how it was run: as §2
[7] = system: Hepatitis B virus; assay: Antiviral activity against Hepatitis B virus infected in human HepG2.2.15 cells assessed as inhibition of HBsAg secretion at 150 uM after 3 days by ELISA; assay type: functional; conditions: HepG2 2.2.15, 72 h; how it was run: as §2
[8] = system: Hepatitis B virus; assay: Antiviral activity against Hepatitis B virus infected in human HepG2.2.15 cells assessed as inhibition of HBsAg secretion at 75 uM after 3 days by ELISA; assay type: functional; conditions: HepG2 2.2.15, 72 h; how it was run: as §2
[9] = system: Hepatitis B virus; assay: Antiviral activity against Hepatitis B virus infected in human HepG2.2.15 cells assessed as inhibition of HBsAg secretion at 37.5 uM after 3 days by ELISA; assay type: functional; conditions: HepG2 2.2.15, 72 h; how it was run: as §2
[10] = system: Hepatitis B virus; assay: Antiviral activity against Hepatitis B virus infected in human HepG2.2.15 cells assessed as inhibition of HBsAg secretion at 300 uM after 6 days by ELISA; assay type: functional; conditions: HepG2 2.2.15, 144 h; how it was run: as §2
[11] = system: Hepatitis B virus; assay: Antiviral activity against Hepatitis B virus infected in human HepG2.2.15 cells assessed as inhibition of HBsAg secretion at 150 uM after 6 days by ELISA; assay type: functional; conditions: HepG2 2.2.15, 144 h; how it was run: as §2
[12] = system: Hepatitis B virus; assay: Antiviral activity against Hepatitis B virus infected in human HepG2.2.15 cells assessed as inhibition of HBsAg secretion at 75 uM after 6 days by ELISA; assay type: functional; conditions: HepG2 2.2.15, 144 h; how it was run: as §2
[13] = system: Hepatitis B virus; assay: Antiviral activity against Hepatitis B virus infected in human HepG2.2.15 cells assessed as inhibition of HBsAg secretion at 37.5 uM after 6 days by ELISA; assay type: functional; conditions: HepG2 2.2.15, 144 h; how it was run: as §2
[14] = system: Hepatitis B virus; assay: Antiviral activity against Hepatitis B virus infected in human HepG2.2.15 cells assessed as inhibition of HBsAg secretion at 300 uM after 9 days by ELISA; assay type: functional; conditions: HepG2 2.2.15, 216 h; how it was run: as §2
[15] = system: Hepatitis B virus; assay: Antiviral activity against Hepatitis B virus infected in human HepG2.2.15 cells assessed as inhibition of HBsAg secretion at 150 uM after 9 days by ELISA; assay type: functional; conditions: HepG2 2.2.15, 216 h; how it was run: as §2
[16] = system: Hepatitis B virus; assay: Antiviral activity against Hepatitis B virus infected in human HepG2.2.15 cells assessed as inhibition of HBsAg secretion at 75 uM after 9 days by ELISA; assay type: functional; conditions: HepG2 2.2.15, 216 h; how it was run: as §2
[17] = system: Hepatitis B virus; assay: Antiviral activity against Hepatitis B virus infected in human HepG2.2.15 cells assessed as inhibition of HBsAg secretion at 37.5 uM after 9 days by ELISA; assay type: functional; conditions: HepG2 2.2.15, 216 h; how it was run: as §2
[18] = system: Hepatitis B virus; assay: Antiviral activity against Hepatitis B virus infected in human HepG2.2.15 cells assessed as cell survival at 300 uM after 9 days (reference value: 100%); assay type: functional; conditions: HepG2 2.2.15, 216 h; how it was run: as §1
[19] = system: Hepatitis B virus; assay: Antiviral activity against Hepatitis B virus infected in human HepG2.2.15 cells assessed as cell survival at 150 uM after 9 days (reference value: 100%); assay type: functional; conditions: HepG2 2.2.15, 216 h; how it was run: as §1
[20] = system: Hepatitis B virus; assay: Antiviral activity against Hepatitis B virus infected in human HepG2.2.15 cells assessed as cell survival at 75 uM after 9 days (reference value: 100%); assay type: functional; conditions: HepG2 2.2.15, 216 h; how it was run: as §1
[21] = system: Hepatitis B virus; assay: Antiviral activity against Hepatitis B virus infected in human HepG2.2.15 cells assessed as cell survival at 37.5 uM after 9 days (reference value: 100%); assay type: functional; conditions: HepG2 2.2.15, 216 h; how it was run: as §1
[22] = system: Hepatitis B virus; assay: Antiviral activity against Hepatitis B virus infected in human HepG2.2.15 cells assessed as inhibition of HBeAg secretion at 300 uM after 3 days by ELISA; assay type: functional; conditions: HepG2 2.2.15, 72 h; how it was run: as §2
[23] = system: Hepatitis B virus; assay: Antiviral activity against Hepatitis B virus infected in human HepG2.2.15 cells assessed as inhibition of HBeAg secretion at 150 uM after 3 days by ELISA; assay type: functional; conditions: HepG2 2.2.15, 72 h; how it was run: as §2
[24] = system: Hepatitis B virus; assay: Antiviral activity against Hepatitis B virus infected in human HepG2.2.15 cells assessed as inhibition of HBeAg secretion at 75 uM after 3 days by ELISA; assay type: functional; conditions: HepG2 2.2.15, 72 h; how it was run: as §2
[25] = system: Hepatitis B virus; assay: Antiviral activity against Hepatitis B virus infected in human HepG2.2.15 cells assessed as inhibition of HBeAg secretion at 37.5 uM after 3 days by ELISA; assay type: functional; conditions: HepG2 2.2.15, 72 h; how it was run: as §2
[26] = system: Hepatitis B virus; assay: Antiviral activity against Hepatitis B virus infected in human HepG2.2.15 cells assessed as inhibition of HBeAg secretion at 300 uM after 6 days by ELISA; assay type: functional; conditions: HepG2 2.2.15, 144 h; how it was run: as §2
[27] = system: Hepatitis B virus; assay: Antiviral activity against Hepatitis B virus infected in human HepG2.2.15 cells assessed as inhibition of HBeAg secretion at 150 uM after 6 days by ELISA; assay type: functional; conditions: HepG2 2.2.15, 144 h; how it was run: as §2
[28] = system: Hepatitis B virus; assay: Antiviral activity against Hepatitis B virus infected in human HepG2.2.15 cells assessed as inhibition of HBeAg secretion at 75 uM after 6 days by ELISA; assay type: functional; conditions: HepG2 2.2.15, 144 h; how it was run: as §2
[29] = system: Hepatitis B virus; assay: Antiviral activity against Hepatitis B virus infected in human HepG2.2.15 cells assessed as inhibition of HBeAg secretion at 37.5 uM after 6 days by ELISA; assay type: functional; conditions: HepG2 2.2.15, 144 h; how it was run: as §2
[30] = system: Hepatitis B virus; assay: Antiviral activity against Hepatitis B virus infected in human HepG2.2.15 cells assessed as inhibition of HBeAg secretion at 300 uM after 9 days by ELISA; assay type: functional; conditions: HepG2 2.2.15, 216 h; how it was run: as §2
[31] = system: Hepatitis B virus; assay: Antiviral activity against Hepatitis B virus infected in human HepG2.2.15 cells assessed as inhibition of HBeAg secretion at 150 uM after 9 days by ELISA; assay type: functional; conditions: HepG2 2.2.15, 216 h; how it was run: as §2
[32] = system: Hepatitis B virus; assay: Antiviral activity against Hepatitis B virus infected in human HepG2.2.15 cells assessed as inhibition of HBeAg secretion at 75 uM after 9 days by ELISA; assay type: functional; conditions: HepG2 2.2.15, 216 h; how it was run: as §2
[33] = system: Hepatitis B virus; assay: Antiviral activity against Hepatitis B virus infected in human HepG2.2.15 cells assessed as inhibition of HBeAg secretion at 37.5 uM after 9 days by ELISA; assay type: functional; conditions: HepG2 2.2.15, 216 h; how it was run: as §2

SMILES | CC50 at 216 h [1] | IC50 [2] | Ratio CC50/IC50 [3] | IC50 [4] | Ratio CC50/IC50 [5] | inhibition at 300 µM [6] | inhibition at 150 µM [7] | inhibition at 75 µM [8] | inhibition at 37.5 µM [9] | inhibition at 300 µM [10] | inhibition at 150 µM [11] | inhibition at 75 µM [12] | inhibition at 37.5 µM [13] | inhibition at 300 µM [14] | inhibition at 150 µM [15] | inhibition at 75 µM [16] | inhibition at 37.5 µM [17] | viability at 300 µM [18] | viability at 150 µM [19] | viability at 75 µM [20] | also measured
O=C(/C=C/c1ccc2c(c1)OCO2)O/N=C/c1ccco1 | 480 µM | 64.6 µM | 7.42 | 81.8 µM | 5.86 | 57.9% | 42.9% | 31.2% | 22.3% | 79.5% | 70.4% | 54.6% | 31.5% | 85.4% | 70.5% | 59.5% | 32.4% | 43% | 73.8% | 85.5% | viability at 37.5 µM [21]: 94.4%; inhibition at 300 µM [22]: 47.2%; inhibition at 150 µM [23]: 35.2%; inhibition at 75 µM [24]: 24.8%; inhibition at 37.5 µM [25]: 16.9%; inhibition at 300 µM [26]: 71%; inhibition at 150 µM [27]: 56.5%; inhibition at 75 µM [28]: 45.8%; inhibition at 37.5 µM [29]: 26%; inhibition at 300 µM [30]: 86.7%; inhibition at 150 µM [31]: 59.1%; inhibition at 75 µM [32]: 47%; inhibition at 37.5 µM [33]: 30.3%
O=C(/C=C/c1ccc2c(c1)OCO2)O/N=C/c1cccs1 | 266 µM | 75.8 µM | 3.51 | 118 µM | 2.26 | 58.3% | 46.3% | 32.1% | 20.4% | 87.5% | 63.2% | 45.4% | 29.6% | 88.1% | 63.1% | 52% | 29.7% | 79.4% | 92.2% | 105% | viability at 37.5 µM [21]: 112%; inhibition at 300 µM [22]: 51.3%; inhibition at 150 µM [23]: 33.5%; inhibition at 75 µM [24]: 25.7%; inhibition at 37.5 µM [25]: 15.9%; inhibition at 300 µM [26]: 63.2%; inhibition at 150 µM [27]: 46.1%; inhibition at 75 µM [28]: 32%; inhibition at 37.5 µM [29]: 20.6%; inhibition at 300 µM [30]: 71.6%; inhibition at 150 µM [31]: 51.5%; inhibition at 75 µM [32]: 42.9%; inhibition at 37.5 µM [33]: 25.4%
